Active and inactive are the calls of the source. The calls are words filed in the database; no cut-off is given here.

5 compounds from ChEMBL document CHEMBL5108071, “Potent and Specific Activators for Mitochondrial Sirtuins Sirt3 and Sirt5” (J Med Chem, 2022) can be followed below.

The target in experiment [1] is T1, NAD-dependent protein deacetylase sirtuin-1 (Homo sapiens) (UniProt Q96EB6).
T1 sequence (whole entry): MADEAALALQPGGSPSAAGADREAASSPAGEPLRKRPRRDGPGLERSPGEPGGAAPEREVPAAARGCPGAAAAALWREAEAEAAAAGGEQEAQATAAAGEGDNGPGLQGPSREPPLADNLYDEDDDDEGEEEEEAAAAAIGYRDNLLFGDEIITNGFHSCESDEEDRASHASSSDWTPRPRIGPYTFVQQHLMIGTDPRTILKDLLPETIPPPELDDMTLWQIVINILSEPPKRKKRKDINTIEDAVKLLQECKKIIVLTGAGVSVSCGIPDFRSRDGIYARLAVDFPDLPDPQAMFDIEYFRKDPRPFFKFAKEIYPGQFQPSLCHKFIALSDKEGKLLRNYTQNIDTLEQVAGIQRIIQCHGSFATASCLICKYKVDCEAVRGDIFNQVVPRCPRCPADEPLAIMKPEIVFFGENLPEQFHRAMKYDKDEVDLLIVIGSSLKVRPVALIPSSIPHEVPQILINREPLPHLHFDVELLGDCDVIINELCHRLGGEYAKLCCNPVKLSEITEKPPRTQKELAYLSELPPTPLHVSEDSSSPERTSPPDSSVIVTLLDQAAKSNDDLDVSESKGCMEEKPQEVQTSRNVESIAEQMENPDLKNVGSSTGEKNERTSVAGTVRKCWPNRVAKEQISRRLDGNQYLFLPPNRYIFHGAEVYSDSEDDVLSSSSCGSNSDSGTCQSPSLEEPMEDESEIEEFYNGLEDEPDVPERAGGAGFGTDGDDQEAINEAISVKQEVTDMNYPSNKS
Nature of the experiment: Activation of N-terminal his-tagged human SIRT1 expressed in Escherichia coli assessed as fold activation at 10 to 100 uM using p53-acK381 as substrate in presence of NAD+. As to conditions: filed as activator, dose 10-100 µM. The procedure, abridged:
(§1)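 Coupled enzymatic deacylation assay (nicotinamidase/GDH-coupled, continuous): 1.5 μM recombinant Sirtuin (expressed in E. coli, Ni-NTA purified, tag removed, size-exclusion purified) with 50 μM substrate peptide and 100 μM NAD+, without or with 10 μM or 100 μM 1,4-DHP, 5% final DMSO. Activity expressed relative to no-compound control.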

Experiment [2] addresses T2, NAD-dependent protein deacetylase sirtuin-3 (Mus musculus) (UniProt Q8R104).
T2 sequence (whole entry): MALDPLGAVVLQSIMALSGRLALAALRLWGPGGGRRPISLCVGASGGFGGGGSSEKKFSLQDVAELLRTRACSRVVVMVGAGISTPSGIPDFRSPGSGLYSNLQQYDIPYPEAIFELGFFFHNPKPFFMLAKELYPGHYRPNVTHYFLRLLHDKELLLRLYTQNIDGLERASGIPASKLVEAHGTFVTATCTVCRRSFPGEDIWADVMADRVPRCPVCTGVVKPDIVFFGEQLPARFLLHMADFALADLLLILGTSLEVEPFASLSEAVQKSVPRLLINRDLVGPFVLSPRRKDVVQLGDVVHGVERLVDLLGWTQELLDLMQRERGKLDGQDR
Description: Activation of SIRT3 in mouse MEF cells assessed as fold increase in mitochondrial mass at 25 uM incubated for 24 hrs by MT-DR staining based FACS assay. It counts as cell-based. The following applies: filed as activator. In short, it runs like this:
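Wild-type and Sirt3 knock-out MEFs exposed to 25 µM compound for 24 h, then stained with 10 nM MitoTracker Deep Red for 30 min at 37 °C; mitochondrial mass by FACS; mean ± SD, n = 2.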
For orientation: Flow cytometry measures light scatter and fluorescence of single cells or particles in a stream.

Experiment [3] deals with NAD-dependent protein deacylase sirtuin-5, mitochondrial (Homo sapiens) (UniProt Q9NXA8). Description: Activation of N-terminal his-tagged human SIRT5 (34 to 302 residues) expressed in Escherichia coli assessed as fold activation at 10 to 100 uM using CPS1-succ537 as substrate in presence of NAD+. The following applies: filed as activator, dose 10-100 µM. In short, it runs like this:
as §1
Target sequence in this assay (Q9NXA8 37-310 limits assumed): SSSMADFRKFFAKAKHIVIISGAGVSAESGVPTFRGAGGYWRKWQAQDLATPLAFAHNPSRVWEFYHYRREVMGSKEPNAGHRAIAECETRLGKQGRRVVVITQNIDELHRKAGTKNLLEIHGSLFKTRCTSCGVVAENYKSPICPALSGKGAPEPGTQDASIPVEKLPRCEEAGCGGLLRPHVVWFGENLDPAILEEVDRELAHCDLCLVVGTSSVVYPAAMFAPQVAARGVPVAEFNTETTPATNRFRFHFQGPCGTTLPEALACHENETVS

For experiment [4] the target is unchanged. Nature of the experiment: Activation of N-terminal his-tagged human SIRT5 (34 to 302 residues) expressed in Escherichia coli assessed as desuccinylation of substrate at 100 uM using CPS1-succ537 as substrate in presence of NAD+ by Mass spectrometry analysis. As to conditions: filed as activator. The procedure, abridged: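 MS-based desuccinylation assay: same components as coupled assay (1.5 μM Sirt5, 50 μM CPS1-succK537 peptide, 100 μM NAD+, 5% DMSO) but in 50 mM Na-phosphate pH 7.8 with 0.05 μg/μL PNCA to remove nicotinamide; compound at 100 μM; product and substrate peptides quantified by mass spectrometry.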
Target sequence in this assay (Q9NXA8 37-310 limits assumed): as above

The target is the same in experiment [5]. Description: Activation of human recombinant SIRT5 assessed as decrease in PDHA1-succinylation at 100 uM by Western blot analysis. As to conditions: filed as activator. Background: A western blot detects proteins with antibodies after separation by electrophoresis.
Target sequence in this assay (Q9NXA8 whole entry, looked up, the tested form may be a part): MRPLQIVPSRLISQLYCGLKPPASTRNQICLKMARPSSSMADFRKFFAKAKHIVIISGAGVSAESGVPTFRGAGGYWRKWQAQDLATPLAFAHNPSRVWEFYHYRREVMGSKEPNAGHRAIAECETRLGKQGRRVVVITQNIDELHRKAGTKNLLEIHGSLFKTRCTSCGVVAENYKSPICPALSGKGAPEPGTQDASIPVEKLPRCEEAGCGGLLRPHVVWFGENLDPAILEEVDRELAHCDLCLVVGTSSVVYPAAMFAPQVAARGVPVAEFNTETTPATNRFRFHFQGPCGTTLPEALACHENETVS
The target is the same in experiment [6]. Description: Activation of SIRT5 in human MDA-MB-231 cells assessed as decrease in GLS activity at 50 uM using TMP substrate incubated for 4 to 24 hrs. As to conditions: filed as activator, time 4-24 hrs.
Target sequence in this assay (Q9NXA8 whole entry, looked up, the tested form may be a part): as above
The target is the same in experiment [7]. Description: Activation of SIRT5 in human S2-013 cells assessed as decrease in GOT1 acetylation at 20 uM incubated for 24 hrs by Western blot analysis. As to conditions: filed as activator.
Target sequence in this assay (Q9NXA8 whole entry, looked up, the tested form may be a part): as above
For experiment [8] the target is unchanged. Description: Activation of SIRT5 in human CAPAN-1 cells assessed as decrease in GOT1 acetylation at 20 uM incubated for 24 hrs by Western blot analysis. As to conditions: filed as activator.
Target sequence in this assay (Q9NXA8 whole entry, looked up, the tested form may be a part): as above
Experiment [9] deals with T3, NAD-dependent protein deacetylase sirtuin-3, mitochondrial (Homo sapiens) (UniProt Q9NTG7).
T3 sequence (whole entry): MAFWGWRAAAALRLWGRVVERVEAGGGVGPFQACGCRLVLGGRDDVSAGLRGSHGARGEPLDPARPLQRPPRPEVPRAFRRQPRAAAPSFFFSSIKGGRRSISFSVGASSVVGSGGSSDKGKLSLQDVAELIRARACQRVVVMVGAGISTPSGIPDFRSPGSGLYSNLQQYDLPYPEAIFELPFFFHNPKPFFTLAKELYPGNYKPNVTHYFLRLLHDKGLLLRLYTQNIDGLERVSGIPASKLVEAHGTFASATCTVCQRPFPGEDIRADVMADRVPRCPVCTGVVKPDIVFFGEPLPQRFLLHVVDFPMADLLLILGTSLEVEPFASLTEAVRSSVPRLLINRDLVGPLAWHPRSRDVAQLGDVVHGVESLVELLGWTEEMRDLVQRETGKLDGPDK
Description: Activation of N-terminal his-tagged human SIRT3 (114 to 380 residues) expressed in Escherichia coli assessed as fold activation at 100 uM using ACS2-acK642 as substrate in presence of NAD+. The following applies: filed as activator. The procedure, abridged:
(§2)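 Coupled continuous enzymatic assay (nicotinamidase/GDH-linked): 1.5 µM purified Sirt3 with 50 µM ACS2-acK642 peptide and 100 µM NAD+, compound at 10 µM, 100 µM or titrated, 5% DMSO final; fold deacetylation versus no-compound control.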

Experiment [10] deals with T3, NAD-dependent protein deacetylase sirtuin-3, mitochondrial (Homo sapiens). Nature of the experiment: Activation of N-terminal his-tagged human SIRT3 (114 to 380 residues) expressed in Escherichia coli at 100 uM using ACS2-acK642 as substrate in presence of NAD+ by Mass spectrometry assay relative to control. The following applies: filed as activator. In short, it runs like this: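 Mass-spectrometric deacetylation assay using coupled-assay components (1.5 µM Sirt3, 50 µM peptide, 100 µM NAD+, compound 100 µM) in 50 mM Na-phosphate pH 7.8 plus 0.05 µg/µL PNCA to remove nicotinamide; product and substrate peptides quantified.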

Experiment [11] has the same target. Nature of the experiment: Activation of SIRT3 in human MDA-MB-231 cells assessed as increase in FdL deacetylation activity at 50 to 100 uM incubated for 3 hrs. It counts as cell-based. As to conditions: filed as activator, dose 50-100 µM. The procedure, abridged: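 MDA-MB-231 cells (RPMI 1640, 10% FBS, 37 °C, 5% CO2) treated 3 h at 50 or 100 µM; 40 µg mitochondrial extract incubated with Fluor de Lys substrate 40 min 37 °C, then developer 10 min; fluorescence ex 360/em 460 nm, buffer background subtracted.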

Experiment [12] shares this target. Nature of the experiment: Activation of STAT3 protein level in human MDA-MB-231 cells assessed as STAT3 protein expression incubated for 24 hrs by Western blotting. It counts as cell-based. The following applies: filed as activator.
Experiment [13] has the same target. Nature of the experiment: Activation of SIRT3 in human MDA-MB-231 cells assessed as increase in GDH activity at 50 uM incubated for 8 hrs […]. As to conditions: filed as activator. It counts as cell-based. The procedure, abridged: (§3)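 MDA-MB-231 cells given 50 µM compound for 4 h, or 4 h then re-dosed for a further 4 h; 10^6 cells lysed, supernatant mixed with glutamate/developer mix, 3 min at 37 °C, absorbance 450 nm, buffer blank subtracted; means ± SD, Student's t-test.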

Experiment [14] has the same target. Nature of the experiment: Activation of SIRT3 in human MDA-MB-231 cells assessed as decrease in MnSOD-Lys68 acetylation level at 50 uM incubated for 16 hrs by Western blot analysis assay. It counts as cell-based. The following applies: filed as activator. The procedure, abridged:
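MDA-MB-231 cells (wild-type and Sirt3-knockdown) treated with 50 µM; 50 µg whole-cell lysate protein run on SDS-PAGE, blotted to PVDF, probed with anti-MnSOD-acK68 and anti-MnSOD, ECL detection; each blot done in triplicate.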

Experiment [15] deals with T4, NAD-dependent protein deacetylase sirtuin-2 (Homo sapiens) (UniProt Q8IXJ6).
T4 sequence (whole entry): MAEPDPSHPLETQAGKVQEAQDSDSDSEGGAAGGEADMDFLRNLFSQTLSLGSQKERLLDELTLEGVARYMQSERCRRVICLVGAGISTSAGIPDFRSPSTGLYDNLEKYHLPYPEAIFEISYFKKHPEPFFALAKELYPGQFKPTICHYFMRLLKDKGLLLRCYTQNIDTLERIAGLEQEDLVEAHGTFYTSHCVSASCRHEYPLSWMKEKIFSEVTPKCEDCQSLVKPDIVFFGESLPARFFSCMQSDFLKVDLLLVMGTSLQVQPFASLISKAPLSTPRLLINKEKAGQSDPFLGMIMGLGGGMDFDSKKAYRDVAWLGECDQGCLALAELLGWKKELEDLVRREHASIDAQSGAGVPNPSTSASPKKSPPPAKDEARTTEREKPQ
Nature of the experiment: Activation of N-terminal SUMO-tagged human SIRT2 (43 to 356 residues) expressed in Escherichia coli assessed as deacetylation of substrate by measuring fold activation at 100 uM using acetylated alpha tubulin-K2 as substrate in presence of NAD+. The following applies: filed as activator. In short, it runs like this:
as §1

Experiment [16] deals with T1, NAD-dependent protein deacetylase sirtuin-1 (Homo sapiens). Nature of the experiment: Activation of N-terminal his-tagged human SIRT1 expressed in Escherichia coli assessed as fold activation at 100 uM using p53-acK381 as substrate in presence of NAD+. As to conditions: filed as activator. The procedure, abridged:
as §1

Experiment [17] has as its target T3, NAD-dependent protein deacetylase sirtuin-3, mitochondrial (Homo sapiens). Description: Activation of N-terminal his-tagged human SIRT3 (114 to 380 residues) expressed in Escherichia coli using ACS2-acK642 as substrate in presence of NAD+. The following applies: filed as activator. In short, it runs like this:
as §2

For experiment [18] the target is unchanged. Description: Activation of N-terminal his-tagged human SIRT3 (114 to 380 residues) expressed in Escherichia coli assessed as fold activation at 10 to 100 uM using ACS2-acK642 as substrate in presence of NAD+. The following applies: filed as activator, dose 10-100 µM. The procedure, abridged:
as §2

The target in experiment [19] is NAD-dependent protein deacylase sirtuin-5, mitochondrial (Homo sapiens) (UniProt Q9NXA8). Description: Activation of N-terminal his-tagged human SIRT5 (34 to 302 residues) expressed in Escherichia coli assessed as fold activation at more than 200 uM using CPS1-succ537 as substrate in presence of NAD+. The following applies: filed as activator. The procedure, abridged: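 Sirt5 desuccinylation measured by coupled enzymatic assay: 1.5 µM enzyme, 50 µM CPS1-succK537 peptide, 100 µM NAD+, 5% DMSO final; compound titrated; fold activation relative to untreated reaction.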
Target sequence in this assay (Q9NXA8 37-310 limits assumed): as the sequence (Q9NXA8 37-310 limits assumed) above

Experiment [20] has as its target T4, NAD-dependent protein deacetylase sirtuin-2 (Homo sapiens). Description: Activation of N-terminal SUMO-tagged human SIRT2 (43 to 356 residues) expressed in Escherichia coli assessed as deacetylation of substrate at 100 uM using acetylated alpha tubulin-K2 as substrate in presence of NAD+. As to conditions: filed as activator. The procedure, abridged:
as §1

Experiment [21] deals with T3, NAD-dependent protein deacetylase sirtuin-3, mitochondrial (Homo sapiens). Description: Activation of SIRT3 in human MDA-MB-231 cells assessed as increase in GDH activity at 50 uM incubated for 4 hrs […]. As to conditions: filed as activator. It counts as cell-based. In short, it runs like this: as §3

In the case of `CCOC(=O)C1=CN(Cc2ccccc2)C=C(C(=O)OCC)C1c1cnc2ccccc2c1`, in experiment [1], the fold change (FC) is 1.5. Moreover, in [2], the outcome was Active.
For the compound `CCOC(=O)C1=CN(C(=O)c2ccccc2)C=C(C(=O)OCC)C1c1ccsc1`, the fold change (FC) in experiment [3] was found to be 3. The result in experiment [4], in experiment [5], in experiment [6], in [7] and in experiment [8] was Active.
In the case of `CCOC(=O)C1=CN(C(=O)c2ccccc2)C=C(C(=O)OCC)C1c1ccccc1`, the fold change (FC) in experiment [9] came out at 3.5; in [1], 1.5. Also, the Activity in experiment [10] was found to be 300%. The outcome in [11], in [12], in experiment [13] and in experiment [14] was Active.
Turning to `CCOC(=O)C1=CN(C(=O)c2cc(OC)c(OC)c(OC)c2)C=C(C(=O)OCC)C1c1cccc(N)c1`, the fold change (FC) was 3 in experiment [3], 2.5 in experiment [15] and 4 in experiment [16].
For the compound `CCOC(=O)C1=CN(C(=O)c2cc(OC)c(OC)c(OC)c2)C=C(C(=O)OCC)C1c1ccccc1`, the outcome in experiment [17], in experiment [20] and in [21] was Active. Moreover, the fold change (FC) in experiment [18] and in experiment [19] was 5 in each case. The Activity in experiment [10] was 400%.
